In ChEMBL document CHEMBL1138520, “Molecular and conformational determinants of pituitary adenylate cyclase-activating polypeptide (PACAP) for activation of the PAC1 receptor” (J Med Chem, 2009):
Where a SMILES comes first, the peptide text is derived from it.

Experiments:
[1] = molecular target: T1, Pituitary adenylate cyclase-activating polypeptide type I receptor (Homo sapiens, UniProt P41586); assay: Agonist activity at human recombinant PAC1 receptor expressed in CHO cells assessed as PACAP38-induced calcium mobilization by FLIPR assay relative to PACAP38; assay type: functional, cell-based
In short: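 CHO cells stably expressing recombinant human PAC1, plated 24 h before assay, loaded with fluo-4 AM for 60 min at 37 °C in the dark, then rinsed into HBSS for 15 min at 37 °C. Peptide was added 18 s into a 150 s read (ex 480/em 525 nm), at final concentrations of 1 × 10-12 to 1 × 10^-5 M. Response was normalised to 1 × 10^-5 M PACAP38 on each plate. EC50 and efficacy came from nonlinear regression; 4-10 independent assays in duplicate.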
Target sequence in this assay (P41586 21-468 limits assumed): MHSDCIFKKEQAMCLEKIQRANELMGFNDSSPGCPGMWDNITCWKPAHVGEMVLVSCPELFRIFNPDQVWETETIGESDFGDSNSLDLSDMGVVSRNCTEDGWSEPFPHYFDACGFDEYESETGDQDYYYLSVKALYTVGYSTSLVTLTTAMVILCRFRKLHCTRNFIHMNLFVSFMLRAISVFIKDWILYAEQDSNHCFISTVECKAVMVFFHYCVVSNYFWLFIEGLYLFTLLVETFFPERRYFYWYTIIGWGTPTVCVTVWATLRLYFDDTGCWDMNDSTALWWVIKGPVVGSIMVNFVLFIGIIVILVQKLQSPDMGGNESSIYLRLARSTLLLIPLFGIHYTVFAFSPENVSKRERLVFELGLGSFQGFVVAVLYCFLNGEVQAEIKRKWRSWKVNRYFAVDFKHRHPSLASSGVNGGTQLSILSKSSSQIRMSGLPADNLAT

[2] = molecular target: T1, Pituitary adenylate cyclase-activating polypeptide type I receptor; assay: Displacement of [125I]Ac-PACAP27 from human recombinant PAC1 receptor expressed in CHO cells by gamma- counter; assay type: cell-based
Target sequence in this assay (P41586 whole entry): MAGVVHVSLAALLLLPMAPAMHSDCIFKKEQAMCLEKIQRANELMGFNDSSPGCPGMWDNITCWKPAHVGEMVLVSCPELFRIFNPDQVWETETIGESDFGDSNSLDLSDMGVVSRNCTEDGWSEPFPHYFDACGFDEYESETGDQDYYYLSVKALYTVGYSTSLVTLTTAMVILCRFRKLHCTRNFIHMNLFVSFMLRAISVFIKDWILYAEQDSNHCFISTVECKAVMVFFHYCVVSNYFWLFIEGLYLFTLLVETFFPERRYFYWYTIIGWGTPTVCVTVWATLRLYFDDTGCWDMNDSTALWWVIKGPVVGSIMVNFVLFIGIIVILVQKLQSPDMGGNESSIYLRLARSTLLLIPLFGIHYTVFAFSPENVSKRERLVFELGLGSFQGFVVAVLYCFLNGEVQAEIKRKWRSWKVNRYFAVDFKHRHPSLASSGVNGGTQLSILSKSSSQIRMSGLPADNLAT

[3] = molecular target: T1, Pituitary adenylate cyclase-activating polypeptide type I receptor; assay: Agonist activity at human recombinant PAC1 receptor expressed in CHO cells assessed as PACAP38-induced calcium mobilization by FLIPR assay; assay type: functional, cell-based
In short: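 CHO cells stably expressing recombinant human PAC1, plated 24 h before assay, loaded with fluo-4 AM for 60 min at 37 °C in the dark, then rinsed into HBSS for 15 min at 37 °C. EC50 and efficacy came from nonlinear regression; 4-10 independent assays in duplicate.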
Target sequence in this assay (P41586 whole entry): as above

| SMILES | Emax [1] [%] | IC50 [2] [nM] | EC50 [3] [nM] |
| --- | --- | --- | --- |
| CC[C@H](C)[C@H](NC(=O)CNC(=O)[C@H](CC(N)=O)NC(=O)[C@H](CO)NC(=O)[C@@H](N)Cc1cnc[nH]1)C(=O)N[C@@H](Cc1ccccc1)C(=O)N[C@H](C(=O)N[C@@H](CC(=O)O)C(=O)N[C@@H](CO)C(=O)N[C@@H](Cc1ccc(O)cc1)C(=O)N[C@@H](CO)C(=O)N[C@@H](CCCNC(=N)N)C(=O)N[C@@H](Cc1ccc(O)cc1)C(=O)N[C@@H](CCCNC(=N)N)C(=O)N[C@@H](CCCCN)C(=O)N[C@@H](CCC(N)=O)C(=O)N[C@@H](CCSC)C(=O)N[C@@H](C)C(=O)N[C@H](C(=O)N[C@@H](CCCCN)C(=O)N[C@@H](CCCCN)C(=O)N[C@@H](Cc1ccc(O)cc1)C(=O)N[C@@H](CC(C)C)C(=O)N[C@@H](C)C(=O)N[C@@H](C)C(=O)N[C@H](C(=O)N[C@@H](CC(C)C)C(N)=O)C(C)C)C(C)C)[C@@H](C)O | 91.2 | 284 | 140 |
| CC[C@H](C)[C@H](NC(=O)CNC(=O)[C@H](CC(=O)O)NC(=O)[C@H](CO)NC(=O)[C@@H](N)Cc1cnc[nH]1)C(=O)N[C@@H](C)C(=O)N[C@H](C(=O)N[C@@H](CC(=O)O)C(=O)N[C@@H](CO)C(=O)N[C@@H](Cc1ccc(O)cc1)C(=O)N[C@@H](CO)C(=O)N[C@@H](CCCNC(=N)N)C(=O)N[C@@H](Cc1ccc(O)cc1)C(=O)N[C@@H](CCCNC(=N)N)C(=O)N[C@@H](CCCCN)C(=O)N[C@@H](CCC(N)=O)C(=O)N[C@@H](CCSC)C(=O)N[C@@H](C)C(=O)N[C@H](C(=O)N[C@@H](CCCCN)C(=O)N[C@@H](CCCCN)C(=O)N[C@@H](Cc1ccc(O)cc1)C(=O)N[C@@H](CC(C)C)C(=O)N[C@@H](C)C(=O)N[C@@H](C)C(=O)N[C@H](C(=O)N[C@@H](CC(C)C)C(=O)NCC(=O)N[C@@H](CCCCN)C(=O)N[C@@H](CCCNC(=N)N)C(=O)N[C@@H](Cc1ccc(O)cc1)C(=O)N[C@@H](CCCCN)C(=O)N[C@@H](CCC(N)=O)C(=O)N[C@@H](CCCNC(=N)N)C(=O)N[C@H](C(=O)N[C@@H](CCCCN)C(=O)N[C@@H](CC(N)=O)C(=O)N[C@@H](CCCCN)C(N)=O)C(C)C)C(C)C)C(C)C)[C@@H](C)O (H-HSDGIATDSYSRYRKQMAVKKYLAAVLGKRYKQRVKNK-NH2) | 50.4 | 208 | 17.3 |
| CC[C@H](C)[C@H](NC(=O)CNC(=O)[C@H](CC(=O)O)N(C)C(=O)[C@H](CO)NC(=O)[C@@H](N)Cc1cnc[nH]1)C(=O)N[C@@H](Cc1ccccc1)C(=O)N[C@H](C(=O)N[C@@H](CC(=O)O)C(=O)N[C@@H](CO)C(=O)N[C@@H](Cc1ccc(O)cc1)C(=O)N[C@@H](CO)C(=O)N[C@@H](CCCNC(=N)N)C(=O)N[C@@H](Cc1ccc(O)cc1)C(=O)N[C@@H](CCCNC(=N)N)C(=O)N[C@@H](CCCCN)C(=O)N[C@@H](CCC(N)=O)C(=O)N[C@@H](CCSC)C(=O)N[C@@H](C)C(=O)N[C@H](C(=O)N[C@@H](CCCCN)C(=O)N[C@@H](CCCCN)C(=O)N[C@@H](Cc1ccc(O)cc1)C(=O)N[C@@H](CC(C)C)C(=O)N[C@@H](C)C(=O)N[C@@H](C)C(=O)N[C@H](C(=O)N[C@@H](CC(C)C)C(N)=O)C(C)C)C(C)C)[C@@H](C)O | 89.2 | 25.2 | 418 |
| CC[C@H](C)[C@H](NC(=O)CNC(=O)[C@H](CC(=O)O)NC(=O)[C@H](CO)NC(=O)[C@@H](N)Cc1cnc[nH]1)C(=O)N[C@@H](Cc1ccccc1)C(=O)N[C@@H](C)C(=O)N[C@@H](CC(=O)O)C(=O)N[C@@H](CO)C(=O)N[C@@H](Cc1ccc(O)cc1)C(=O)N[C@@H](CO)C(=O)N[C@@H](CCCNC(=N)N)C(=O)N[C@@H](Cc1ccc(O)cc1)C(=O)N[C@@H](CCCNC(=N)N)C(=O)N[C@@H](CCCCN)C(=O)N[C@@H](CCC(N)=O)C(=O)N[C@@H](CCSC)C(=O)N[C@@H](C)C(=O)N[C@H](C(=O)N[C@@H](CCCCN)C(=O)N[C@@H](CCCCN)C(=O)N[C@@H](Cc1ccc(O)cc1)C(=O)N[C@@H](CC(C)C)C(=O)N[C@@H](C)C(=O)N[C@@H](C)C(=O)N[C@H](C(=O)N[C@@H](CC(C)C)C(N)=O)C(C)C)C(C)C | 112 | 10.8 | 8.75 |
| CC[C@H](C)[C@H](NC(=O)CNC(=O)[C@H](C)NC(=O)[C@H](CO)NC(=O)[C@@H](N)Cc1cnc[nH]1)C(=O)N[C@@H](Cc1ccccc1)C(=O)N[C@H](C(=O)N[C@@H](CC(=O)O)C(=O)N[C@@H](CO)C(=O)N[C@@H](Cc1ccc(O)cc1)C(=O)N[C@@H](CO)C(=O)N[C@@H](CCCNC(=N)N)C(=O)N[C@@H](Cc1ccc(O)cc1)C(=O)N[C@@H](CCCNC(=N)N)C(=O)N[C@@H](CCCCN)C(=O)N[C@@H](CCC(N)=O)C(=O)N[C@@H](CCSC)C(=O)N[C@@H](C)C(=O)N[C@H](C(=O)N[C@@H](CCCCN)C(=O)N[C@@H](CCCCN)C(=O)N[C@@H](Cc1ccc(O)cc1)C(=O)N[C@@H](CC(C)C)C(=O)N[C@@H](C)C(=O)N[C@@H](C)C(=O)N[C@H](C(=O)N[C@@H](CC(C)C)C(=O)NCC(=O)N[C@@H](CCCCN)C(=O)N[C@@H](CCCNC(=N)N)C(=O)N[C@@H](Cc1ccc(O)cc1)C(=O)N[C@@H](CCCCN)C(=O)N[C@@H](CCC(N)=O)C(=O)N[C@@H](CCCNC(=N)N)C(=O)N[C@H](C(=O)N[C@@H](CCCCN)C(=O)N[C@@H](CC(N)=O)C(=O)N[C@@H](CCCCN)C(N)=O)C(C)C)C(C)C)C(C)C)[C@@H](C)O (H-HSAGIFTDSYSRYRKQMAVKKYLAAVLGKRYKQRVKNK-NH2) | 64.1 | 97.2 | 10000 |
| CC[C@H](C)[C@H](NC(=O)CNC(=O)[C@H](CC(=O)O)NC(=O)[C@H](CO)NC(=O)[C@@H](N)Cc1cncn1C)C(=O)N[C@@H](Cc1ccccc1)C(=O)N[C@H](C(=O)N[C@@H](CC(=O)O)C(=O)N[C@@H](CO)C(=O)N[C@@H](Cc1ccc(O)cc1)C(=O)N[C@@H](CO)C(=O)N[C@@H](CCCNC(=N)N)C(=O)N[C@@H](Cc1ccc(O)cc1)C(=O)N[C@@H](CCCNC(=N)N)C(=O)N[C@@H](CCCCN)C(=O)N[C@@H](CCC(N)=O)C(=O)N[C@@H](CCSC)C(=O)N[C@@H](C)C(=O)N[C@H](C(=O)N[C@@H](CCCCN)C(=O)N[C@@H](CCCCN)C(=O)N[C@@H](Cc1ccc(O)cc1)C(=O)N[C@@H](CC(C)C)C(=O)N[C@@H](C)C(=O)N[C@@H](C)C(=O)N[C@H](C(=O)N[C@@H](CC(C)C)C(N)=O)C(C)C)C(C)C)[C@@H](C)O | 96.9 | 15.6 | 52.5 |

Now those with a lower IC50 [2], led by results:

| Emax [1] [%] | IC50 [2] [nM] | EC50 [3] [nM] | SMILES |
| --- | --- | --- | --- |
| 90.2 | 9.84 | 7.4 | CC[C@H](C)[C@H](NC(=O)[C@H](C)NC(=O)[C@H](CC(=O)O)NC(=O)[C@H](CO)NC(=O)[C@@H](N)Cc1cnc[nH]1)C(=O)N[C@@H](Cc1ccccc1)C(=O)N[C@H](C(=O)N[C@@H](CC(=O)O)C(=O)N[C@@H](CO)C(=O)N[C@@H](Cc1ccc(O)cc1)C(=O)N[C@@H](CO)C(=O)N[C@@H](CCCNC(=N)N)C(=O)N[C@@H](Cc1ccc(O)cc1)C(=O)N[C@@H](CCCNC(=N)N)C(=O)N[C@@H](CCCCN)C(=O)N[C@@H](CCC(N)=O)C(=O)N[C@@H](CCSC)C(=O)N[C@@H](C)C(=O)N[C@H](C(=O)N[C@@H](CCCCN)C(=O)N[C@@H](CCCCN)C(=O)N[C@@H](Cc1ccc(O)cc1)C(=O)N[C@@H](CC(C)C)C(=O)N[C@@H](C)C(=O)N[C@@H](C)C(=O)N[C@H](C(=O)N[C@@H](CC(C)C)C(=O)NCC(=O)N[C@@H](CCCCN)C(=O)N[C@@H](CCCNC(=N)N)C(=O)N[C@@H](Cc1ccc(O)cc1)C(=O)N[C@@H](CCCCN)C(=O)N[C@@H](CCC(N)=O)C(=O)N[C@@H](CCCNC(=N)N)C(=O)N[C@H](C(=O)N[C@@H](CCCCN)C(=O)N[C@@H](CC(N)=O)C(=O)N[C@@H](CCCCN)C(N)=O)C(C)C)C(C)C)C(C)C)[C@@H](C)O (H-HSDAIFTDSYSRYRKQMAVKKYLAAVLGKRYKQRVKNK-NH2) |
| 105 | 9.1 | 20.8 | CC[C@H](C)[C@H](NC(=O)[C@H](C)NC(=O)[C@H](CC(=O)O)NC(=O)[C@H](CO)NC(=O)[C@@H](N)Cc1cnc[nH]1)C(=O)N[C@@H](Cc1ccccc1)C(=O)N[C@H](C(=O)N[C@@H](CC(=O)O)C(=O)N[C@@H](CO)C(=O)N[C@@H](Cc1ccc(O)cc1)C(=O)N[C@@H](CO)C(=O)N[C@@H](CCCNC(=N)N)C(=O)N[C@@H](Cc1ccc(O)cc1)C(=O)N[C@@H](CCCNC(=N)N)C(=O)N[C@@H](CCCCN)C(=O)N[C@@H](CCC(N)=O)C(=O)N[C@@H](CCSC)C(=O)N[C@@H](C)C(=O)N[C@H](C(=O)N[C@@H](CCCCN)C(=O)N[C@@H](CCCCN)C(=O)N[C@@H](Cc1ccc(O)cc1)C(=O)N[C@@H](CC(C)C)C(=O)N[C@@H](C)C(=O)N[C@@H](C)C(=O)N[C@H](C(=O)N[C@@H](CC(C)C)C(N)=O)C(C)C)C(C)C)[C@@H](C)O |
| 108 | 7.9 | 7.7 | CC[C@H](C)[C@H](NC(=O)CNC(=O)[C@H](CC(=O)O)NC(=O)[C@H](CO)NC(=O)[C@@H](N)Cc1cnc[nH]1)C(=O)N[C@@H](Cc1ccc(O)cc1)C(=O)N[C@H](C(=O)N[C@@H](CC(=O)O)C(=O)N[C@@H](CO)C(=O)N[C@@H](Cc1ccc(O)cc1)C(=O)N[C@@H](CO)C(=O)N[C@@H](CCCNC(=N)N)C(=O)N[C@@H](Cc1ccc(O)cc1)C(=O)N[C@@H](CCCNC(=N)N)C(=O)N[C@@H](CCCCN)C(=O)N[C@@H](CCC(N)=O)C(=O)N[C@@H](CCSC)C(=O)N[C@@H](C)C(=O)N[C@H](C(=O)N[C@@H](CCCCN)C(=O)N[C@@H](CCCCN)C(=O)N[C@@H](Cc1ccc(O)cc1)C(=O)N[C@@H](CC(C)C)C(=O)N[C@@H](C)C(=O)N[C@@H](C)C(=O)N[C@H](C(=O)N[C@@H](CC(C)C)C(N)=O)C(C)C)C(C)C)[C@@H](C)O |
